{"source": "ChEMBL document CHEMBL1125138", "about": "“1,3-Dialkyl-3-acyltriazenes, a novel class of antineoplastic alkylating agents” (J Med Chem, 1990)", "key": {"A549": {"tested_on": "A549", "assay": "Evaluated for the inhibitory concentration required to cause growth inhibition of A549Rem- cell line of lung using the MTT Cytotoxicity Assay", "type": "functional, cell-based", "settings": "Homo sapiens", "summary_of_the_method": "(§1)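 MTT microculture tetrazolium growth assay on human cell lines and normal fibroblasts. Cells seeded at 1000 cells/well, with compound added 24 h after plating. Cultures then incubated a further 6 days at 37 °C before MTT read-out of growth versus untreated cells.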"}, "MCF7": {"tested_on": "MCF7", "assay": "Evaluated for the inhibitory concentration required to cause growth inhibition of MCF-7 breast cell line using the MTT Cytotoxicity Assay", "type": "functional, cell-based", "settings": "Homo sapiens", "summary_of_the_method": "as §1"}, "CCD 19Lu": {"tested_on": "CCD 19Lu", "assay": "Evaluated for the inhibitory concentration required to cause growth inhibition of CCD-19Lu fibroblasts cell line using the MTT Cytotoxicity Assay", "type": "functional, cell-based", "settings": "Homo sapiens", "summary_of_the_method": "as §1"}, "NCI-H125": {"tested_on": "NCI-H125", "assay": "Evaluated for the inhibitory concentration required to cause growth inhibition of H125 cell line of lung using the Microculture Tetrazolium (MTT) Cytotoxicity Assay", "type": "functional, cell-based", "settings": "Homo sapiens", "summary_of_the_method": "as §1"}, "NCI-H322M": {"tested_on": "NCI-H322M", "assay": "Evaluated for the inhibitory concentration required to cause growth inhibition of H322M cell line of lung using the Microculture Tetrazolium (MTT) Cytotoxicity Assay", "type": "functional, cell-based", "settings": "Homo sapiens", "summary_of_the_method": "as §1"}, "DOD-1": {"tested_on": "DOD-1", "assay": "Evaluated for the inhibitory concentration required to cause growth inhibition of DOD-1 breast cell line using the MTT Cytotoxicity Assay", "type": "functional, cell-based", "settings": "Homo sapiens", "summary_of_the_method": "as §1"}, "OVCAR-4": {"tested_on": "OVCAR-4", "assay": "Evaluated for the inhibitory concentration required to cause growth inhibition of OVCAR-4 ovarian cell line using the MTT Cytotoxicity Assay", "type": "functional, cell-based", "settings": "Homo sapiens", "summary_of_the_method": "as §1"}, "NCI/ADR-RES": {"tested_on": "NCI/ADR-RES", "assay": "Evaluated for the inhibitory concentration required to cause growth inhibition of MCF-7ADR breast cell line using the MTT Cytotoxicity Assay", "type": "functional, cell-based", "settings": "Homo sapiens", "summary_of_the_method": "as §1"}, "LOX IMVI": {"tested_on": "LOX IMVI", "assay": "Evaluated for the inhibitory concentration required to cause growth inhibition of LOX melanoma cell line using the MTT Cytotoxicity Assay", "type": "functional, cell-based", "settings": "Homo sapiens", "summary_of_the_method": "as §1"}, "[1]": {"tested_on": "MAR BEL fibroblasts cell line", "assay": "Evaluated for the inhibitory concentration required to cause growth inhibition of MAR BEL fibroblasts cell line using the MTT Cytotoxicity Assay", "type": "functional, cell-based", "settings": "Homo sapiens", "summary_of_the_method": "as §1"}, "OVCAR-3": {"tested_on": "OVCAR-3", "assay": "Evaluated for the inhibitory concentration required to cause growth inhibition of OVCAR-3 ovarian cell line using the MTT Cytotoxicity Assay", "type": "functional, cell-based", "settings": "Homo sapiens", "summary_of_the_method": "as §1"}, "NCI-H522 (Homo sapiens)": {"tested_on": "NCI-H522 (Homo sapiens)", "assay": "Evaluated for the inhibitory concentration required to cause growth inhibition of H522 cell line of lung using the Microculture Tetrazolium (MTT) Cytotoxicity Assay"}, "NCI-H23": {"tested_on": "NCI-H23", "assay": "Evaluated for the inhibitory concentration required to cause growth inhibition of H23 cell line of lung using the Microculture Tetrazolium (MTT) Cytotoxicity Assay", "type": "functional, cell-based", "settings": "Homo sapiens", "summary_of_the_method": "as §1"}, "U-251": {"tested_on": "U-251", "assay": "Evaluated for the inhibitory concentration required to cause growth inhibition of U251 cell line of central nervous system (CNS) using the MTT Cytotoxicity Assay", "type": "functional, cell-based", "settings": "Homo sapiens", "summary_of_the_method": "(§2)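 MTT cell-growth assay in human cell lines: cells harvested and seeded at 1000 cells/well in 96-well plates. Compound added after 24 h, then cultures incubated a further 6 days at 37 °C. Growth measured with and without agent.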"}, "Malme-3M": {"tested_on": "Malme-3M", "assay": "Evaluated for the inhibitory concentration required to cause growth inhibition of MALME-3M melanoma cell line using the MTT Cytotoxicity Assay", "type": "functional, cell-based", "settings": "Homo sapiens", "summary_of_the_method": "as §1"}, "A673": {"tested_on": "A673", "assay": "Evaluated for the inhibitory concentration required to cause growth inhibition of A673Mer+ sarcoma cell line using the MTT Cytotoxicity Assay", "type": "functional, cell-based", "settings": "Homo sapiens", "summary_of_the_method": "as §1"}, "WiDr": {"tested_on": "WiDr", "assay": "Evaluated for the inhibitory concentration required to cause growth inhibition of WiDR colon cell line using the MTT Cytotoxicity Assay", "type": "functional, cell-based", "settings": "Homo sapiens", "summary_of_the_method": "as §2"}, "HOS-TE85": {"tested_on": "HOS-TE85", "assay": "Evaluated for the inhibitory concentration required to cause growth inhibition of TE85Mer+ sarcoma cell line using the MTT Cytotoxicity Assay", "type": "functional, cell-based", "settings": "Homo sapiens", "summary_of_the_method": "as §1"}, "RPMI-7951": {"tested_on": "RPMI-7951", "assay": "Evaluated for the inhibitory concentration required to cause growth inhibition of RPMI7951 melanoma cell line using the MTT Cytotoxicity Assay", "type": "functional, cell-based", "settings": "Homo sapiens", "summary_of_the_method": "as §1"}, "NCI-H460": {"tested_on": "NCI-H460", "assay": "Evaluated for the inhibitory concentration required to cause growth inhibition of H460 cell line of lung using the Microculture Tetrazolium (MTT) Cytotoxicity Assay", "type": "functional, cell-based", "settings": "Homo sapiens", "summary_of_the_method": "as §1"}, "A704": {"tested_on": "A704", "assay": "Evaluated for the inhibitory concentration required to cause growth inhibition of A704Rem- renal cell line using the MTT Cytotoxicity Assay", "type": "functional, cell-based", "settings": "Homo sapiens", "summary_of_the_method": "as §1"}, "NCI-H358": {"tested_on": "NCI-H358", "assay": "Evaluated for the inhibitory concentration required to cause growth inhibition of H358M cell line of lung using the Microculture Tetrazolium (MTT) Cytotoxicity Assay", "type": "functional, cell-based", "settings": "Homo sapiens", "summary_of_the_method": "as §1"}, "SK-MEL-5": {"tested_on": "SK-MEL-5", "assay": "Evaluated for the inhibitory concentration required to cause growth inhibition of SK-MEL-5 melanoma cell line using the MTT Cytotoxicity Assay", "type": "functional, cell-based", "settings": "Homo sapiens", "summary_of_the_method": "as §1"}, "TE-671": {"tested_on": "TE-671", "assay": "Evaluated for the inhibitory concentration required to cause growth inhibition of TE-671 cell line of central nervous system (CNS)using the MTT Cytotoxicity Assay", "type": "functional, cell-based", "settings": "Homo sapiens", "summary_of_the_method": "as §1"}, "A-427": {"tested_on": "A-427", "assay": "Evaluated for the inhibitory concentration required to cause growth inhibition of A427Mer- cell line of lung using the MTT Cytotoxicity Assay", "type": "functional, cell-based", "settings": "Homo sapiens", "summary_of_the_method": "as §1"}, "A498": {"tested_on": "A498", "assay": "Evaluated for the inhibitory concentration required to cause growth inhibition of A498Rem- renal cell line using the MTT Cytotoxicity Assay", "type": "functional, cell-based", "settings": "Homo sapiens", "summary_of_the_method": "as §1"}, "A 172": {"tested_on": "A 172", "assay": "Evaluated for the inhibitory concentration required to cause growth inhibition of A172Mer- cell line of central nervous system (CNS) using the MTT Cytotoxicity Assay", "type": "functional, cell-based", "settings": "Homo sapiens", "summary_of_the_method": "as §1"}}}
{"smiles": "C/N=N\\N(C)C(C)=O", "values": [{"measurement": "IC50", "setting": "A549", "result": 55, "unit": "µM"}, {"measurement": "IC50", "setting": "MCF7", "result": 37, "unit": "µM"}, {"measurement": "IC50", "setting": "CCD 19Lu", "result": 77, "unit": "µM"}, {"measurement": "IC50", "setting": "NCI-H125", "result": 53, "unit": "µM"}, {"measurement": "IC50", "setting": "NCI-H322M", "result": 55, "unit": "µM"}, {"measurement": "IC50", "setting": "DOD-1", "result": 60, "unit": "µM"}, {"measurement": "IC50", "setting": "OVCAR-4", "result": 45, "unit": "µM"}, {"measurement": "IC50", "setting": "NCI/ADR-RES", "result": 40, "unit": "µM"}, {"measurement": "IC50", "setting": "LOX IMVI", "result": 30, "unit": "µM"}, {"measurement": "IC50", "setting": "[1]", "result": 80, "unit": "µM"}, {"measurement": "IC50", "setting": "OVCAR-3", "result": 55, "unit": "µM"}, {"measurement": "IC50", "setting": "NCI-H522 (Homo sapiens)", "result": 30, "unit": "µM"}, {"measurement": "IC50", "setting": "NCI-H23", "result": 42, "unit": "µM"}, {"measurement": "IC50", "setting": "U-251", "result": 42, "unit": "µM"}, {"measurement": "IC50", "setting": "Malme-3M", "result": 25, "unit": "µM"}, {"measurement": "IC50", "setting": "A673", "result": 65, "unit": "µM"}, {"measurement": "IC50", "setting": "WiDr", "result": 40, "unit": "µM"}, {"measurement": "IC50", "setting": "HOS-TE85", "result": 40, "unit": "µM"}, {"measurement": "IC50", "setting": "RPMI-7951", "result": 60, "unit": "µM"}, {"measurement": "IC50", "setting": "NCI-H460", "result": 75, "unit": "µM"}, {"measurement": "IC50", "setting": "A704", "result": 55, "unit": "µM"}, {"measurement": "IC50", "setting": "NCI-H358", "result": 100, "unit": "µM"}, {"measurement": "IC50", "setting": "SK-MEL-5", "result": 37, "unit": "µM"}, {"measurement": "IC50", "setting": "TE-671", "result": 7, "unit": "µM"}, {"measurement": "IC50", "setting": "A-427", "result": 11, "unit": "µM"}, {"measurement": "IC50", "setting": "A498", "result": 48, "unit": "µM"}]}
{"smiles": "O=NN(CCCl)C(=O)NCCCl", "note": "[CARMUSTINE]", "values": [{"measurement": "IC50", "setting": "A549", "result": 90, "unit": "µM"}, {"measurement": "IC50", "setting": "MCF7", "result": 4.5, "unit": "µM"}, {"measurement": "IC50", "setting": "A 172", "result": 18, "unit": "µM"}, {"measurement": "IC50", "setting": "CCD 19Lu", "result": 300, "unit": "µM"}, {"measurement": "IC50", "setting": "NCI-H125", "result": 9, "unit": "µM"}, {"measurement": "IC50", "setting": "NCI-H322M", "result": 60, "unit": "µM"}, {"measurement": "IC50", "setting": "DOD-1", "result": 37, "unit": "µM"}, {"measurement": "IC50", "setting": "OVCAR-4", "result": 18, "unit": "µM"}, {"measurement": "IC50", "setting": "NCI/ADR-RES", "result": 20, "unit": "µM"}, {"measurement": "IC50", "setting": "LOX IMVI", "result": 7, "unit": "µM"}, {"measurement": "IC50", "setting": "OVCAR-3", "result": 15, "unit": "µM"}, {"measurement": "IC50", "setting": "NCI-H522 (Homo sapiens)", "result": 20, "unit": "µM"}, {"measurement": "IC50", "setting": "NCI-H23", "result": 5, "unit": "µM"}, {"measurement": "IC50", "setting": "U-251", "result": 15, "unit": "µM"}, {"measurement": "IC50", "setting": "Malme-3M", "result": 20, "unit": "µM"}, {"measurement": "IC50", "setting": "NCI-H460", "result": 80, "unit": "µM"}, {"measurement": "IC50", "setting": "A704", "result": 125, "unit": "µM"}, {"measurement": "IC50", "setting": "NCI-H358", "result": 98, "unit": "µM"}, {"measurement": "IC50", "setting": "SK-MEL-5", "result": 27, "unit": "µM"}, {"measurement": "IC50", "setting": "TE-671", "result": 25, "unit": "µM"}, {"measurement": "IC50", "setting": "A-427", "result": 8, "unit": "µM"}, {"measurement": "IC50", "setting": "A498", "result": 110, "unit": "µM"}]}
